Results published in ChEMBL document CHEMBL3112469, “Substituted 2-phenylimidazopyridines: a new class of drug leads for human African trypanosomiasis” (J Med Chem, 2014).

Tests used:
[1] = test system: L6; test: Cytotoxicity against rat L6 cells after 48 hrs by Alamar Blue assay; format: cell-based; details: l6, 48 h
[2] = test system: Trypanosoma brucei brucei; test: Antiparasitic activity against Trypanosoma brucei brucei BF427 assessed as growth inhibition by Alamar Blue assay; format: functional, organism-based
How it was run: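 Bloodstream-form T. brucei brucei BF427 grown with serial compound dilutions, each tested in triplicate. Growth quantified with AlamarBlue. Pentamidine isothionate included in every assay as positive control.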

[3] = Cytotoxicity against human CRL8155 cells after 48 hrs by Alamar Blue assay; format: cell-based; details: crl8155, 48 h
[4] = test system: HepG2; test: Cytotoxicity against human HepG2 cells after 48 hrs by Alamar Blue assay; format: cell-based; details: hepg2, 48 h

Structure (SMILES)	EC50 [2] [µM]	CC50 [1] [µM]	CC50 [3] [µM]	CC50 [4] [µM]
O=C(Nc1ccc(F)c(-c2nc3cc(Cl)cnc3[nH]2)c1)c1ccco1	0.07	> 50	1.7	> 50
O=C(Nc1ccc(F)c(-c2nc3ncc(Br)cc3o2)c1)c1ccco1	0.23	> 50		
O=C(Nc1ccc(Cl)c(-c2nc3ncccc3o2)c1)c1cccs1	1.5	> 50		
COc1ncc(-c2cnc3[nH]c(-c4cc(NC(=O)N5CCCC5)ccc4F)nc3c2)cn1	0.06		3.9	9.8
O=C(Nc1ccc(F)c(-c2nc3ncccc3o2)c1)c1cccnc1	7	> 50		
O=C(Nc1ccc(F)c(-c2nc3cc(Cl)cnc3[nH]2)c1)N1CCCC1	0.05	15	> 50	> 50
Cc1ccoc1C(=O)Nc1ccc(F)c(-c2nc3ncccc3o2)c1	0.1	> 50		
O=C(Nc1ccc(F)c(-c2nc3cc(-c4cncnc4)cnc3[nH]2)c1)N1CCCC1	0.03		12	> 50
O=C(Nc1ccc(F)c(-c2nc3cc(-c4ccsc4)cnc3[nH]2)c1)N1CCCC1	0.002		6	> 50
O=C(Nc1ccc(Cl)c(-c2nc3ccccc3o2)c1)c1ccccc1F	> 20			
O=C(Nc1ccc(F)c(-c2nc3c(Cl)ccnc3[nH]2)c1)c1ccco1	0.12			
Cc1cccc(-c2cnc3[nH]c(-c4cc(NC(=O)N5CCCC5)ccc4F)nc3c2)c1	0.002		5	10
O=C(Nc1ccc(F)c(-c2nc3cc(-c4cnc(Cl)nc4)cnc3[nH]2)c1)N1CCCC1	0.04	14.3		
N=C(N)c1ccc(OCCCCCOc2ccc(C(=N)N)cc2)cc1 [PENTAMIDINE]	0.00174			
CCN(CC)CCCC(C)Nc1c2ccc(Cl)cc2nc2ccc(OC)cc12 (centres undefined) [QUINACRINE]			3.92	9.78
O=C(Nc1ccccc1)Nc1ccc(Cl)c(-c2nc3ncccc3o2)c1	12	> 50		
O=C(Nc1ccc(F)c(-c2nc3cc(-c4cccs4)cnc3[nH]2)c1)N1CCCC1	0.004		9	
Cc1cncc(-c2cnc3[nH]c(-c4cc(NC(=O)N5CCCC5)ccc4F)nc3c2)c1	0.01		> 50	> 50

Structure (SMILES)	EC50 [2] [µM]	CC50 [1] [µM]	CC50 [3] [µM]	CC50 [4] [µM]
O=C(Nc1ccc(F)c(-c2nc3cc(F)cnc3[nH]2)c1)c1ccco1	0.2			
COc1ccccc1-c1cnc2[nH]c(-c3cc(NC(=O)N4CCCC4)ccc3F)nc2c1	0.005		13	> 50
CS(=O)(=O)Nc1ccc(Cl)c(-c2nc3ncccc3o2)c1	6.1	> 50		
Fc1ccc(NC(=S)c2ccco2)cc1-c1nc2ncccc2o1	0.41	> 50		
Nc1ccc(Cl)c(-c2nc3ncccc3o2)c1	> 20			
O=C(Nc1ccc(F)c(-c2nc3ncccc3o2)c1)c1ccoc1	0.15	> 50		
O=C(Nc1ccc(Cl)c(-c2nc3ncccc3o2)c1)N1CCCCC1	1.9			
O=C(Nc1ccc(F)c(-c2nc3cc(-c4cccnc4)cnc3[nH]2)c1)N1CCCC1	0.005		14	> 50
COc1ccc(-c2cnc3nc(-c4cc(NC(=O)c5ccco5)ccc4F)oc3c2)cc1	0.17			
O=C(Nc1ccc(F)c(-c2nc3ncc(-c4ccc(-c5ccccc5)cc4)cc3o2)c1)c1ccco1	0.42	> 50		
CN1CCN(C(=O)c2cc(NC(=O)c3ccco3)ccc2Cl)CC1	> 20			
COc1cc([C@@H]2c3cc4c(cc3[C@H](O)[C@H]3COC(=O)[C@H]23)OCO4)cc(OC)c1OC [PODOFILOX]		0.014		
O=C(Nc1ccc(Cl)c(-c2nc3ncccc3o2)c1)c1ccccc1	7.1	> 50		
O=C(Nc1ccc(Cl)c(-c2nc3ccccc3o2)c1)C1CCCCC1	> 20			
O=C(Nc1ccc(F)c(-c2nc3ncccc3o2)c1)c1cnco1	1.9	> 50		
COc1ccc(-c2cnc3[nH]c(-c4cc(NC(=O)N5CCCC5)ccc4F)nc3c2)cn1	0.005		> 50	> 50
N#Cc1cnc2nc(-c3cc(NC(=O)c4ccco4)ccc3F)oc2c1	0.38	> 50		
O=C(Nc1ccc(F)c(-c2nc3cc(-c4cncc(N5CCCC5)c4)cnc3[nH]2)c1)N1CCCC1	0.02		8	> 50

More lines, main results first:

EC50 [2] [µM]	Structure (SMILES)	CC50 [1] [µM]	CC50 [3] [µM]	CC50 [4] [µM]
0.2	Cc1ccc(C(=O)Nc2ccc(F)c(-c3nc4ncccc4o3)c2)o1	> 50		
0.12	O=C(c1ccco1)N(C(=O)c1ccco1)c1ccc(F)c(-c2nc3ncccc3o2)c1	> 50	> 50	> 50
0.5	CC(=O)N(C(=O)c1ccco1)c1ccc(F)c(-c2nc3ncccc3o2)c1			
> 20	Fc1ccc(NCc2ccccc2)cc1-c1nc2ncccc2o1			
3.8	CNC(=O)Nc1ccc(F)c(-c2nc3ncccc3o2)c1	> 50		
1	CC(C)NC(=O)Nc1ccc(Cl)c(-c2nc3ncccc3o2)c1	> 50		
1.1	Fc1ccc(N(Cc2ccccc2)Cc2ccccc2)cc1-c1nc2ncccc2o1	> 50		
0.2	O=C(Nc1ccc(F)c(-c2nc3cccnc3[nH]2)c1)c1ccco1			
> 20	O=C(Nc1ccc(Cl)c(C(=O)N2CCOCC2)c1)c1ccco1			
> 10	COc1ccc(NC(=O)c2ccco2)cc1-c1nc2ncccc2o1	> 50		
> 20	O=C(Nc1ccc(-c2ccncc2)c(-c2nc3ncccc3o2)c1)c1ccco1			
> 20	O=C(Nc1ccc(Cl)c(-c2nc3ccccc3o2)c1)c1cccc(F)c1			
0.9	O=C(Nc1ccc(F)c(-c2nc3ncccc3o2)c1)c1cnccn1	> 50		
0.003	CC(=O)c1cccc(-c2cnc3[nH]c(-c4cc(NC(=O)N5CCCC5)ccc4F)nc3c2)c1			
> 20	O=C(Nc1ccc(F)c(-c2nc3cnccc3o2)c1)c1ccco1			
0.01	O=C(Nc1ccc(F)c(-c2nc3cc(-c4ccc(Cl)nc4)cnc3[nH]2)c1)N1CCCC1		3.8	> 50
> 10	O=C(Nc1ccc(F)c(-c2nc3ncccc3o2)c1)C1CCCO1 (centres undefined)			
> 20	O=C(Nc1ccc(Cl)c(C(=O)N2CCNCC2)c1)c1ccco1			
> 10	O=C(Nc1ccc(F)c(CNc2ccc(Cl)cn2)c1)c1ccco1			
0.01	COc1cccc(-c2cnc3[nH]c(-c4cc(NC(=O)N5CCCC5)ccc4F)nc3c2)c1		3.6	35
10	O=C(Nc1ccc(F)c(-c2nc3ccc(Cl)nc3[nH]2)c1)c1ccco1			
0.005	O=C(Nc1ccc(F)c(-c2nc3cc(-c4ccccc4Cl)cnc3[nH]2)c1)N1CCCC1			
0.01	Nc1cccc(-c2cnc3[nH]c(-c4cc(NC(=O)N5CCCC5)ccc4F)nc3c2)c1		5	40
7	O=C(Nc1ccc(F)c(C(=O)Nc2ccc(Cl)cn2)c1)c1ccco1			

EC50 [2] [µM]	Structure (SMILES)	CC50 [1] [µM]	CC50 [3] [µM]	CC50 [4] [µM]
> 50	O=C(Nc1ccc(-c2ccc(F)cc2)c(-c2nc3ncccc3o2)c1)c1ccco1	> 50		
> 10	O=C(Nc1ccc(F)c(-c2nc3ncccc3o2)c1)c1cc2ccccc2o1	> 50		
0.002	O=C(Nc1ccc(F)c(-c2nc3cc(-c4cccc(Cl)c4)cnc3[nH]2)c1)N1CCCC1		2.8	> 50
> 20	Cc1cccc(C(=O)Nc2ccc(Cl)c(-c3nc4ccccc4o3)c2)c1			
> 20	O=C(Nc1ccc(Cl)c(-c2nc3ccccc3o2)c1)c1ccccc1			
0.05	O=C(Nc1ccc(F)c(-c2nc3ncc(-c4cccc(Cl)c4)cc3o2)c1)c1ccco1	> 50		
0.09	O=C(Nc1ccc(Cl)c(-c2nc3ncccc3o2)c1)N1CCCC1		> 50	> 50
> 20	Cc1ccccc1C(=O)Nc1ccc(Cl)c(-c2nc3ccccc3o2)c1			
> 50	O=C(Nc1ccc(-c2ccc(F)c(F)c2)c(-c2nc3ncccc3o2)c1)c1ccco1	> 50		
0.43	Cc1ccc(NC(=O)c2ccco2)cc1-c1nc2ncccc2o1	> 50		
0.03	O=C(Nc1ccc(F)c(-c2nc3cc(-c4cccc(OC(F)(F)F)c4)cnc3[nH]2)c1)N1CCCC1		11	> 50
0.4	CN(C)C(=O)Nc1ccc(Cl)c(-c2nc3ncccc3o2)c1	> 50		
0.12	O=C(Nc1ccc(F)c(-c2nc3ncccc3o2)c1)c1ccco1	> 50		
0.004	O=C(Nc1ccc(F)c(-c2nc3cc(-c4ccnc(Cl)c4)cnc3[nH]2)c1)N1CCCC1		> 50	> 50
> 20	O=C(Nc1ccc(Cl)c(-c2nc3ccccc3o2)c1)c1ccco1			
1.1	Cn1cccc1C(=O)Nc1ccc(F)c(-c2nc3ncccc3o2)c1	> 50		
> 20	CC(=O)Nc1ccc(F)c(-c2nc3ncccc3o2)c1	> 50		
> 20	O=S(=O)(Nc1ccc(Cl)c(-c2nc3ncccc3o2)c1)c1ccccc1	> 50		
0.004	O=C(Nc1ccc(F)c(-c2nc3cc(-c4ccoc4)cnc3[nH]2)c1)N1CCCC1		25	> 50
0.4	N#Cc1ccc(NC(=O)c2ccco2)cc1-c1nc2ncccc2o1	> 50		
> 20	Cn1cncc1C(=O)Nc1ccc(F)c(-c2nc3ncccc3o2)c1	> 50		
0.005	O=C(Nc1ccc(F)c(-c2nc3cc(-c4cncc(Cl)c4)cnc3[nH]2)c1)N1CCCC1		38	> 50
0.02	Cc1cc(-c2cnc3[nH]c(-c4cc(NC(=O)N5CCCC5)ccc4F)nc3c2)ccc1F		> 50	
> 10	CN(C(=O)c1ccco1)c1ccc(F)c(-c2nc3ncccc3o2)c1	> 50		
